Test results as given in ChEMBL document CHEMBL1158458, “Virtual screening approach for the identification of new Rac1 inhibitors” (J Med Chem, 2009).
pIC50: −log10 of the molar value. The source made the active and inactive calls. No cut-off for these calls is given here.

Columns and labels:
[1] = biological target: Cell division control protein 42 homolog (Homo sapiens) (UniProt P60953); test: Inhibition of Cdc42
[2] = biological target: Cell division control protein 42 homolog (Homo sapiens) (UniProt P60953); test: Inhibition of PDGF-BB-stimulated Cdc42 activity in human aortic smooth muscle cells assessed as reduction in ratio of Cdc42GTP/Cdc42 levels at 25 uM after 4 hrs by pull-down assay
Procedure, shortened: (§1)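 Cultured human aortic SMCs exposed to compound at 25 μM for 4 h, then stimulated with PDGF-BB (final 10 ng/mL) for 2 min. Active GTPase (Cdc42-GTP for line 2, RhoA-GTP for line 3) isolated by pull-down and expressed as the GTP-bound/total protein ratio. The Rac1 pull-down was run under the same conditions.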

[3] = biological target: Transforming protein RhoA (Homo sapiens) (UniProt P61586); test: Inhibition of PDGF-BB-stimulated RhoA activity in human aortic smooth muscle cells assessed as reduction in ratio of RhoAGTP/RhoA levels at 25 uM after 4 hrs by pull-down assay; procedure, shortened: as §1
Sequence of Transforming protein RhoA (Homo sapiens) (P61586 whole entry): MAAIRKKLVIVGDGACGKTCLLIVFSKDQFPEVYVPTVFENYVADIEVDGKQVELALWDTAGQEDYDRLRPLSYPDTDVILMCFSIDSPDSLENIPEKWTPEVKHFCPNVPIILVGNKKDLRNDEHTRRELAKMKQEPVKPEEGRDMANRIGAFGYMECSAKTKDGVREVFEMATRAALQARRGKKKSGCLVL

[4] = biological target: Ras-related C3 botulinum toxin substrate 1 (Homo sapiens, UniProt P63000); test: Inhibition of PDGF-BB-stimulated Rac1 activity in human aortic smooth muscle cells assessed as reduction of Rac1GTP level after 4 hrs by G-LISA
[5] = biological target: Ras-related C3 botulinum toxin substrate 1 (Mus musculus) (UniProt P63001); test: Inhibition of PDGF-BB-stimulated Rac1-mediated cellular events in mouse 3T3 cells assessed as induction of membrane lamillipodia at 25 uM after 48 hrs by fluorescent microscopy; format: cell-based; conditions: NIH3T3
Procedure, shortened: (§2)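 Serum-starved 3T3 cells were treated with compound at 25 μM and stimulated with PDGF-BB. Lamellipodia and membrane ruffle formation at the cell edges were then scored, together with cytoskeletal rearrangement.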

[6] = biological target: Ras-related C3 botulinum toxin substrate 1 (Mus musculus) (UniProt P63001); test: Inhibition of PDGF-BB-stimulated Rac1-mediated cellular events in mouse 3T3 cells assessed as induction of membrane ruffling formation at 25 uM after 48 hrs by fluorescent microscopy; format: cell-based; conditions: NIH3T3; procedure, shortened: as §2

Sequence of Cell division control protein 42 homolog (Homo sapiens) (P60953 whole entry, looked up): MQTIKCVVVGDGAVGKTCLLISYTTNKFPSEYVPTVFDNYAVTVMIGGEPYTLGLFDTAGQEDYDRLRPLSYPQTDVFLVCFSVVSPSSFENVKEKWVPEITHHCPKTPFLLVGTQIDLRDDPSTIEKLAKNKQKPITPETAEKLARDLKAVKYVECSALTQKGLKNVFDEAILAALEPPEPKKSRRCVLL

SMILES	Activity [1]	Percent reduction in Cdc42-GTP/total Cdc42 ratio [2]	Activity [3]	pIC50 [4]	Activity [5]	Activity [6]
O=C(CNc1ccc(F)c([N+](=O)[O-])c1)Nc1ccc(N2CCOCC2)cc1	Active	< 25%	inactive			
COc1cc2c(C#N)c(N3CCN(c4ccccc4OC)CC3)nc(N)c2c(N)n1	Active	< 25%	inactive	4.34		
COc1ccc(NC(=O)c2n[nH]c3ccccc23)cc1S(=O)(=O)N1CCCCC1	Active	< 25%	inactive		Active	Active
CC(OC(=O)c1ccc2ccccc2c1O)C(=O)Nc1ccc(N2CCOCC2)cc1 (stereo not given)	Active	< 25%	inactive			
